12 compounds from PubChem BioAssay can be followed below.

Test [1] in a line: reduced viability of SK-BR-3 breast cancer cells – cell-based, 24 h, human, pilot screen (AID 572;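 active means viability at or below 10% of carrier control in both of two separate runs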;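 further: compound exposure lasted between 18 and 24 h rather than exactly 24 h; 100% = carrier-treated control wells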). The settings on record: SK-BR-3 viability, CellTiter-Glo luminescence, at 10 µM, stronger effect = lower value. (In general: In ATP-based viability assays light output follows the ATP content of the culture.)
The nature of test [2]: HUVEC growth inhibition – cell-based, human, primary screen (AID 575;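 active means viability at or below 30% in both replicate assays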;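 further: 100% = median of untreated cell wells with 0.1% DMSO on each plate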). The settings on record: HUVEC proliferation, CellTiter-Glo luminescence, 72 h; at 10 µM; stronger effect = lower value. The procedure, abridged:
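Test system – primary HUVEC, no more than 12 passages · Dosing – one dose, 10 µM final, 0.1% DMSO · Times – 72 h treatment at 37 °C · Measured by – ATP-based CellTiter-Glo luminescent read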

Test [3] is described as follows: H69AR cell proliferation blockers – human, duplicate replicates, primary screen (AID 580;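 active means viability at or under a set limit in both replicates, limit being median viability minus 3 SD, cut at about 48% in these data, passing the limit was not always enough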;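 further: 100% = mean luminescence of untreated wells and 0% = no signal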). The settings on record: H69AR lung tumor cells viability, ATP luminescence, 72 h; at 10 µM; stronger effect = lower value.
The nature of test [4]: MRP1 drug-resistance reversers in H69AR cells – cell-based, doxorubicin co-treatment, pilot screen (AID 601). The settings on record: CellTiter-Glo, 72 h, at 10 µM; for differential viability (reversal): stronger effect = higher value.
The nature of test [5]: yeast transport mutant growth inhibition pilot in 384-well plates, post-Golgi transport modulator project (AID 636; in the data active means inhibition above about 31%). The note with it: absorbance 615 nm, about 18 h, stronger effect = higher value.
The nature of test [6]: growth suppression of yeast trafficking mutant, preliminary HTS, modulators of trafficking downstream of Golgi apparatus project, 1536-format plate, OD 615 nm (AID 637; in the data active means inhibition above about 30%). The note with it: yeast transport mutant growth, absorbance 615 nm, 18 h; stronger effect = higher value.
[7] abbreviates: H69AR cells + 2 uM doxorubicin, measured here: viability with 2 uM doxorubicin, stronger effect = lower value.
The mark [8] stands for this setting: H69AR cells, compound alone cytotoxicity.

Active and inactive are the calls of the source.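 How the source made its calls, unless noted: active means viability loss from added drug above about 55%, and viability with drug at most 40%, in both replicates (limit read from the data, passing the limit was not always enough); inconclusive means both conditions met in only one replicate; inactive means neither replicate meets both conditions.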

What is called viability is a read-out of living cells in per cent, often relative to untreated cells. In general, inhibition refers to the drop in the measured response relative to a control, in per cent.

`Cn1c(=O)c2c(nc(CN3CCN(c4ccccc4F)CC3)n2CCN2CCOCC2)n(C)c1=O`: the viability was 101% (inactive) in test [1]; 96.8% (inactive) in test [2]; 93.9% (inactive) in test [3]; 89.4% in test [4] (setting [7]); 93.9% in test [4] (setting [8]). The differential viability (reversal) in test [4] (H69AR cells + 2 uM doxorubicin) was 4.5% (inactive). The figures for the inhibition in test [5] and in test [6] were -5.95% (inactive) and 0.91% (inactive), respectively.
In the case of `COc1cc(C(=O)OCc2cc3ccccc3[nH]c2=O)cc(OC)c1OC`, the viability is 117% (inactive) in test [1]; 68.6% (inactive) in test [2]; 82.4% (inactive) in test [3]; 71.1% in test [4] (setting [7]); 82.4% in test [4] (setting [8]). In addition, in test [4] (H69AR cells + 2 uM doxorubicin), the differential viability (reversal) was 11.3% (inactive). The inhibition in test [5] is -2.8% (inactive); in test [6], -2.91% (inactive).
On to `O=C1c2ccccc2S(=O)(=O)N1Cc1nnc(-c2ccccc2Br)o1`, for which the viability is 88% (inactive) in test [1]; 102% (inactive) in test [2]; 95% (inactive) in test [3]; 78% in test [4] (setting [7]); 95% in test [4] (setting [8]). For the same compound, the differential viability (reversal) in test [4] (H69AR cells + 2 uM doxorubicin) was 17% (inactive). Also, the values for the inhibition in test [5] and in test [6] were -5.62% (inactive) and 0.32% (inactive), respectively.
`CC(C)(C)NC(=O)CN(Cc1cccs1)C(=O)c1csnn1`: the viability in test [1] is 96% (inactive); in test [2], 99.7% (inactive); in test [3], 105% (inactive); in test [4] (setting [7]), 108%; in test [4] (setting [8]), 105%. Moreover, in test [4] (H69AR cells + 2 uM doxorubicin), the differential viability (reversal) is -2.3% (inactive). In addition, the inhibition in test [5] was -7.12% (inactive); in test [6], -0.36% (inactive).
As for `COc1cc2c(=O)nc3n(c2cc1OC)C(c1ccccc1)N=C(N)N3` (stereo unspecified), the viability in test [1] is 69% (inactive); in test [2] it was 109% (inactive); in test [3], 97.1% (inactive); in test [4] (setting [7]), 99.4%; in test [4] (setting [8]) it was 97.1%. Also, in test [4] (H69AR cells + 2 uM doxorubicin), the differential viability (reversal) is -2.35% (inactive). Also, the inhibition is -2.84% (inactive) in test [5] and 20.2% (inactive) in test [6].
On to `Cc1ccc(-c2nnc3c4ccccc4c(C)nn23)cc1S(=O)(=O)N1CCN(C)CC1`, for which the viability in test [1] is 85% (inactive); in test [2], 78.6% (inactive); in test [3], 74% (inactive); in test [4] (setting [7]), 90.7%; in test [4] (setting [8]) it was 74%. For the same compound, in test [4] (H69AR cells + 2 uM doxorubicin), the differential viability (reversal) was -16.7% (inactive). For the same compound, the inhibition in test [5] was -5.2% (inactive); in test [6] it was 1.15% (inactive).
`COc1ccc(OCCOC(=O)c2cccc(-n3cnnn3)c2)cc1`: the viability in test [1] was 90% (inactive); in test [2], 107% (inactive); in test [3] it was 100% (inactive); in test [4] (setting [7]), 92.6%; in test [4] (setting [8]), 100%. Moreover, the differential viability (reversal) in test [4] (H69AR cells + 2 uM doxorubicin) is 7.56% (inactive). Also, the inhibition in test [5] was -8.36% (inactive); in test [6], 1.64% (inactive).
Consider `O=C(CSCc1ccc(F)cc1)NC1CCCC1`, for which the viability in test [1] is 137% (inactive); in test [2], 108% (inactive); in test [3], 95.8% (inactive); in test [4] (setting [7]), 82.2%; in test [4] (setting [8]) it was 95.8%. Further, in test [4] (H69AR cells + 2 uM doxorubicin), the differential viability (reversal) is 13.6% (inactive). Also, the inhibition in test [5] is -3.9% (inactive); in test [6] it was 4.1% (inactive).
Turning to `CC1CNCCN1S(=O)(=O)c1cccc2cnccc12` (stereo unspecified), the viability in test [1] is 100% (inactive); in test [2], 84.4% (inactive); in test [3], 102% (inactive); in test [4] (setting [7]) it was 96.2%; in test [4] (setting [8]), 102%. Also, in test [4] (H69AR cells + 2 uM doxorubicin), the differential viability (reversal) is 5.87% (inactive). Also, the values for the inhibition in test [5] and in test [6] were 1.3% (inactive) and -1.83% (inactive), respectively.
Consider `COc1ccccc1CC(=O)NCC1CCCO1` (stereo unspecified), for which the viability in test [1] is 110% (inactive); in test [2], 113% (inactive); in test [3], 99% (inactive); in test [4] (setting [7]) it was 90.7%; in test [4] (setting [8]) it was 99%. Further, in test [4] (H69AR cells + 2 uM doxorubicin), the differential viability (reversal) was 8.34% (inactive). For the same compound, the inhibition is -8.13% (inactive) in test [5] and -4.55% (inactive) in test [6].
For the compound `O=c1c2ccccc2[nH]c(=S)n1CCN1CCC(=C(c2ccc(F)cc2)c2ccc(F)cc2)CC1`, the viability is 113% (inactive) in test [1]; 18.2% (active) in test [2]; 78.8% (inactive) in test [3]; 83.6% in test [4] (setting [7]); 78.8% in test [4] (setting [8]). Besides, the differential viability (reversal) in test [4] (H69AR cells + 2 uM doxorubicin) was -4.72% (inactive). The values for the inhibition in test [5] and in test [6] were 83% (active) and 71% (active), respectively.
On to `Cc1nc2ccccn2c(=O)c1CCN1CCC(C(=O)c2ccc(F)cc2)CC1`, for which the viability in test [1] is 75% (inactive); in test [2], 83.6% (inactive); in test [3] it was 86.3% (inactive); in test [4] (setting [7]) it was 101%; in test [4] (setting [8]), 86.3%. Further, the differential viability (reversal) in test [4] (H69AR cells + 2 uM doxorubicin) is -15.1% (inactive). The inhibition in test [5] was 1.69% (inactive); in test [6] it was 17.2% (inactive).
